Source: ChEMBL document CHEMBL1123757, “Selective thromboxane synthetase inhibitors and antihypertensive agents. New derivatives of 4-hydrazino-5H-pyridazino[4,5-b]indole, 4-hydrazinopyridazino[4,5-a]indole, and related compounds” (J Med Chem, 1987)

Key:
[1] = Effect on PGI-2 release from rat aortic tissue at a final concentration of 10e -4 for an incubation time of 10 minutes; assay type: functional
Method in brief: (§1)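 Female Wistar rats (200–220 g) received heparin 200 IU/kg ip and were killed 10 min later. Aortic pieces of about 25 mm² were washed in ice-cold oxygenated Krebs–Henseleit buffer, then incubated in 1 mL buffer at 37 °C. Compound at 10^-4 M final was added 10 min before tissue transfer. PGI2 release was read as antiaggregatory activity of the incubate on ADP (2×10^-6 M)-induced human PRP aggregation and by 6-keto-PGF1α RIA. n = 4.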

[2] = Acute toxicity in mice was expressed as lethal dose; assay type: organism-based; settings: mouse, in vivo
Method in brief: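 Swiss male mice, 20 ± 2 g, dosed ip at four or more dose levels. LD50 calculated 7 days after drug administration by probit analysis (Miller and Tainter).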

Rattus norvegicus [3] = assay: Antihypertensive activity in spontaneously hypertensive rats (SHR) measured by percentage fall in arterial pressure (AP) at 25 mg/kg administered perorally at 5 h; assay type: functional, Artery; settings: route oral
Method in brief: (§2)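 Oral dosing at 2.5 mL/kg to unanesthetized male and female Okamoto-strain SHR (8 weeks old, 300–350 g, systolic pressure ≥190 mmHg, heart rate 400–650 beats/min), five per dose. Vehicle was normal saline or saline with 0.2% (carboxymethyl)cellulose and 1.0% Tween 80. AP measured on the tail by mechanical transduction at set times; expressed as percentage fall from control.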

Rattus norvegicus [4] = assay: Antihypertensive activity in spontaneously hypertensive rats (SHR) measured by percentage fall in cardiac rhythm (CR) at 25 mg/kg administered intraperitoneally at 24 h; assay type: functional, Heart; settings: route intraperitoneal
Method in brief: (§3)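 Unanesthetized Okamoto-strain SHR, male and female, 8 weeks old, 300–350 g, systolic pressure ≥190 mmHg, heart rate 400–650 beats/min; five animals per dose. Given ip at 2.5 mL/kg, dissolved or suspended in normal saline or saline with 0.2% (carboxymethyl)cellulose and 1.0% Tween 80. Tail AP and CR recorded by mechanical transduction at set times; reported as percentage fall from control.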

Rattus norvegicus [5] = assay: Antihypertensive activity in spontaneously hypertensive rats (SHR) measured by percentage fall in arterial pressure (AP) at 5 mg/kg administered intraperitoneally at 3 h; assay type: functional, Artery; settings: route intraperitoneal; method in brief: as §3
Cavia porcellus [6] = assay: Effect on thromboxane synthetase activity (ex vivo) at 100 mg/kg expressed as percent increase in TXB2; assay type: functional
Method in brief: (§4)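 Fasted male or female guinea pigs (250–300 g, five per group) dosed orally in normal saline or saline with 0.2% (carboxymethyl)cellulose/1.0% Tween 80; controls given vehicle. Under ether, cardiac blood collected into 3.8% citrate. PRP adjusted to […] and aggregation induced by ADP (second wave) or AA, read by absorbance aggregometry. PGE2 and TXB2 measured by RIA.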

Rattus norvegicus [7] = assay: Antihypertensive activity in spontaneously hypertensive rats (SHR) measured by percentage fall in cardiac rhythm (CR) at 5 mg/kg administered intraperitoneally at 1 h; assay type: functional, Heart; settings: route intraperitoneal
Method in brief: (§5)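 Conscious SHR (Okamoto strain), 8 weeks old, male and female, 300–350 g, systolic BP ≥190 mmHg, CR 400–650 beats/min. Given ip or po at 2.5 mL/kg in normal saline or saline with 0.2% (carboxymethyl)cellulose and 1.0% Tween 80. Tail AP and CR recorded by mechanical transduction at 1, 3, 5 and 24 h, five animals per dose. Effect expressed as % fall versus control.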

Homo sapiens [8] = species: Homo sapiens; assay: In vitro inhibition of platelet aggregation induced by adrenaline at 10e-5 M; assay type: functional
Method in brief: (§6)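 Human venous blood anticoagulated with 3.8% sodium citrate (1:9). PRP from centrifugation at 800 rpm for 10 min at room temperature. Count adjusted with PPP to […]. Compound in saline with 10% ethylene glycol is added to PRP and incubated at 37 °C before the agonist. Agonists: ADP 2×10^-5 M, AA 0.6 mM, PGH2 2.8 μM, adrenaline 0.6 μM. Born absorbance aggregometry; n = 5.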

Rattus norvegicus [9] = assay: Antihypertensive activity in spontaneously hypertensive rats (SHR) measured by percentage fall in arterial pressure (AP) at 25 mg/kg administered intraperitoneally at 3 h; assay type: functional, Artery; settings: route intraperitoneal; method in brief: as §3
Rattus norvegicus [10] = assay: Antihypertensive activity in spontaneously hypertensive rats (SHR) measured by percentage fall in arterial pressure (AP) at 25 mg/kg administered perorally at 3 h; assay type: functional, Artery; settings: route oral; method in brief: as §2
[11] = Effect on PGI-2 release from rat aortic tissue at a final concentration of 10e -4 for an incubation time of 25 minutes; assay type: functional; method in brief: as §1
[12] = Effect on PGI-2 release from rat aortic tissue at a final concentration of 10e -4 for an incubation time of 30 minutes; assay type: functional; method in brief: as §1
Rattus norvegicus [13] = assay: Antihypertensive activity in spontaneously hypertensive rats (SHR) measured by percentage fall in cardiac rhythm (CR) at 5 mg/kg administered intraperitoneally at 5 h; assay type: functional, Heart; settings: route intraperitoneal; method in brief: as §5
Rattus norvegicus [14] = assay: Antihypertensive activity in spontaneously hypertensive rats (SHR) measured by percentage fall in arterial pressure (AP) at 25 mg/kg administered intraperitoneally at 5 h; assay type: functional, Artery; settings: route intraperitoneal; method in brief: as §3
Rattus norvegicus [15] = assay: Percent fall in systolic blood pressure, directly measured on carotid (iv on the jugular vein) of spontaneously hypertensive rats at 1 mg/kg after 5 minutes; assay type: functional, Artery
Method in brief: (§7)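 Anesthetized (sodium pentobarbital, 70 mg/kg) male and female Okamoto SHR, 8 weeks old, 300–350 g. Given iv into the jugular vein in normal saline. Arterial pressure and cardiac rhythm are recorded directly from the carotid by polygraph at set times after dosing. Each is expressed as percent change from the pre-dose control value.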

Homo sapiens [16] = species: Homo sapiens; assay: In vitro inhibition of platelet aggregation induced by PGH-2 (PRP incubated for 60 minutes at 37 degree C) at 10e-5 M; assay type: functional; settings: 1 h; method in brief: as §6
Rattus norvegicus [17] = assay: Percent fall in systolic blood pressure, directly measured on carotid (iv on the jugular vein) of spontaneously hypertensive rats at 1 mg/kg after 180 minutes; assay type: functional, Artery; method in brief: as §7
Rattus norvegicus [18] = assay: Antihypertensive activity in spontaneously hypertensive rats (SHR) measured by percentage fall in arterial pressure (AP) at 25 mg/kg administered intraperitoneally at 1 h; assay type: functional, Artery; settings: route intraperitoneal; method in brief: as §3
Rattus norvegicus [19] = assay: Percent fall in systolic blood pressure, directly measured on carotid (iv on the jugular vein) of spontaneously hypertensive rats at 1 mg/kg after 240 minutes; assay type: functional, Artery; method in brief: as §7
Homo sapiens [20] = species: Homo sapiens; assay: In vitro inhibition of platelet aggregation induced by ADP-II (PRP incubated for 60 minutes at 37 degree C) at 10e-5 M; assay type: functional; settings: 1 h; method in brief: as §6
Rattus norvegicus [21] = assay: Antihypertensive activity in spontaneously hypertensive rats (SHR) measured by percentage fall in arterial pressure (AP) at 5 mg/kg administered intraperitoneally at 24 h; assay type: functional, Artery; settings: route intraperitoneal; method in brief: as §3
Rattus norvegicus [22] = assay: Percent fall in systolic blood pressure, directly measured on carotid (iv on the jugular vein) of spontaneously hypertensive rats at 1 mg/kg after 15 minutes; assay type: functional, Artery; method in brief: as §7
Cavia porcellus [23] = assay: Ex vivo inhibition of platelet aggregation induced by AA at 100 mg/kg; assay type: functional; method in brief: as §4
Rattus norvegicus [24] = assay: Percent fall in systolic blood pressure, directly measured on carotid (iv on the jugular vein) of spontaneously hypertensive rats at 1 mg/kg after 120 minutes; assay type: functional, Artery; method in brief: as §7
Rattus norvegicus [25] = assay: Antihypertensive activity in spontaneously hypertensive rats (SHR) measured by percentage fall in arterial pressure (AP) at 25 mg/kg administered intraperitoneally at 24 h; assay type: functional, Artery; settings: route intraperitoneal; method in brief: as §3
Rattus norvegicus [26] = assay: Antihypertensive activity in spontaneously hypertensive rats (SHR) measured by percentage fall in arterial pressure (AP) at 5 mg/kg administered intraperitoneally at 1 h; assay type: functional, Artery; settings: route intraperitoneal; method in brief: as §3

## COc1ccc2[nH]c3c(NN)nncc3c2c1.Cl
[1]
  Inhibition: 50%
[2]
  LD50: 225 mg/kg
Rattus norvegicus [3]
  Decrease in AP: 34%
Rattus norvegicus [4]
  Decrease in CR: 38%
Rattus norvegicus [5]
  Decrease in AP: 35%
Cavia porcellus [6]
  inhibition in vivo at 100 mg/kg: 95%
Rattus norvegicus [7]
  Decrease in CR: -9%
Homo sapiens [8]
  inhibition at 10 µM: 100%
Rattus norvegicus [9]
  Decrease in AP: 57%
Rattus norvegicus [10]
  Decrease in AP: 40%
[11]
  Inhibition: 45%
[12]
  Inhibition: 35%
Rattus norvegicus [13]
  Decrease in CR: -6%
Rattus norvegicus [14]
  Decrease in AP: 50%
Rattus norvegicus [15]
  Decrease in blood pressure: 30%
Homo sapiens [16]
  inhibition at 10 µM: 100%
Rattus norvegicus [17]
  Decrease in blood pressure: 36%
Rattus norvegicus [18]
  Decrease in AP: 58%
Rattus norvegicus [19]
  Decrease in blood pressure: 30%
Homo sapiens [20]
  inhibition at 10 µM: 100%
Rattus norvegicus [21]
  Decrease in AP: 9%
Rattus norvegicus [22]
  Decrease in blood pressure: 40%
Cavia porcellus [23]
  inhibition in vivo at 100 mg/kg: 100%
Rattus norvegicus [24]
  Decrease in blood pressure: 40%
Rattus norvegicus [25]
  Decrease in AP: 10%
Rattus norvegicus [26]
  Decrease in AP: 50%
